Compound activity (PubChem)
RGS4 act: RGS4 potentiators or activators, primary screen, cell-based, HEK293 M3R inducible RGS4, calcium flux; carbachol calcium flux Fluo4; hits give low values; AID 463111, 2010; B-score at 10 µM; hit rate 0.92% among 310,000;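 active = B-score of the integrated calcium signal more than 4 SD below the library mean, with starting fluorescence not abnormally high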;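 note: negative B-score means reduced calcium response which marks RGS4 activation or potentiation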
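System: HEK293 FlpIn-TREx cells, stable M3R, doxycycline-inducible RGS4. Timing: overnight RGS4 induction, 30 min dye load 37 °C, 20 min compound RT. Also added: carbachol, ECmax concentration. Measured by: Fluo4 fluorescence kinetic imaging of calcium. Evaluation: integrated calcium ratio converted to B score.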
MrgX1 PAM: positive allosteric modulators of MrgX1, primary screen, HEK293 cells, Fluo-4 calcium flux; Mas-related G-protein coupled receptor member X1 (Homo sapiens), Q96LB2; FDSS; hits give high values; B-score at 10 µM; hit rate 0.63% among 310,000; AID 588675, 2011;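 active = plate-corrected calcium response at least 3 library SD above typical, normal starting fluorescence, not activating the receptor alone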;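 note: compound read alongside a low EC10 to EC30 dose of BAM8-22 agonist; peak minus trough fluorescence over baseline measured at the second addition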
MrgX1 ag: agonists of human MrgX1 receptor, primary screen, HEK293 cells, Fluo-4 calcium flux; Fluo-4 calcium fluorescence, agonist mode; hits give high values; B-score at 10 µM; hit rate 0.44% among 310,000;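 active = calcium response B-score plate-corrected fluorescence ratio at least 3 library SD, with starting fluorescence B-score inside 5 SD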
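System: HEK293 cells stably expressing human MrgX1 receptor; Dosing: test compound in the initial addition of three; Schedule: overnight plating, then 30 min 37 °C plus 30 min room-temperature dye loading; Detection: kinetic calcium dye fluorescence, Fluo-4 NW; Controls: per-plate positive and negative controls for Z′ factor.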
RGS4 block: RGS4 inhibitors, primary screen, cell-based, HEK293 M3R inducible RGS4, calcium flux. Regulator of G-protein signaling 4 (Homo sapiens), P49798. Fluo-4 calcium flux; hits give high values; triggered by carbachol at its EC20. B-score at 10 µM. hit rate 0.45% among 310,000. AID 463165, 2010;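 active = B-score, a plate-corrected calcium signal, over three deviations above library mean, with baseline fluorescence within five deviations of library mean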;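 note: RGS4 expression induced by doxycycline in cells with stable M3 receptor; B-score is computed from the integrated fluorescence ratio over baseline after carbachol; higher B-score means a larger calcium signal and so more RGS4 inhibition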
Target sequence (P49798 whole entry, looked up): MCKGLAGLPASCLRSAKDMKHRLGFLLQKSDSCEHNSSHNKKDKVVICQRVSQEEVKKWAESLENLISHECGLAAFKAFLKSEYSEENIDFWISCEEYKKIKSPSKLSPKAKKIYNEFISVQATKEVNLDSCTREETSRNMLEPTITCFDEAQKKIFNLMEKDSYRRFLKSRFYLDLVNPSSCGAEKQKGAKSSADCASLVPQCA
MrgX1 antagonist: antagonists of human MrgX1 receptor, primary screen, HEK293 cells, Fluo-4 calcium flux; Mas-related G-protein coupled receptor member X1 (Homo sapiens), Q96LB2; BAM8-22 antagonism; hits give low values; B-score at 10 µM; hit rate 1.3% among 310,000; AID 588676, 2011;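 active = calcium-response B-score plate-corrected more than 3 library SD below zero, starting fluorescence within 5 deviations, no agonist response on first addition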;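 note: peak minus trough fluorescence over baseline after final BAM8-22 challenge near maximal dose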
Starred values were filed as active, the others as inactive; i = inactive; . = not tested or not shown. Compounds with a hit are over-represented: about 3.5% of the library has one in this group of screens.

SMILES	RGS4 act	MrgX1 PAM	MrgX1 ag	RGS4 block	MrgX1 antagonist
Cc1cc(C(=O)N2CCCC(Nc3ccc(C(C)C)cc3)C2)nn1C (stereo not drawn)	i	i	i	i	i
CCC1CCCCN1CCCNC(=O)c1ccc2c(c1)N(Cc1c(F)cccc1Cl)C(=O)CS2 (stereo not drawn)	-8.2*	i	i	i	i
CN1CCc2c(sc3c2C(=O)NC(c2cn(Cc4ccccc4)c4ccccc24)N3)C1 (stereo not drawn)	i	i	29*	i	i
CCC(=O)Nc1nonc1-c1nc2ccccc2n1Cc1ccccc1	i	i	i	i	i
CCc1nc(N2CCN(C(=O)c3ccco3)CC2)c2c3c(sc2n1)CCCC3	i	i	i	i	i
CC1(C)CC(=O)C2=C(C1)OC(N)=C(C#N)C21C(=O)N(Cc2ccccc2Cl)c2ccccc21 (stereo not drawn)	i	8.7*	i	i	i
CC(=O)c1ccccc1N(C(=O)c1ccco1)C(C(=O)NC1CCCC1)c1ccc(C)cc1 (stereo not drawn)	i	i	i	i	i
C(=N\c1nc2ccccc2[nH]1)/c1cccs1	i	i	30*	i	i
CN1CCCN(C(=O)c2cc(-c3cccc4ccccc34)nc3ccccc23)CC1	i	i	35*	i	i
CCN1/C(=C/c2ccc3cc(C)ccc3[n+]2CC)Sc2ccc3sccc3c21	i	i	39*	i	i
COc1cc(NC(=O)NCC2CCN(Cc3ccccc3C)CC2)cc(OC)c1OC	-7*	i	i	i	i
COc1ccc(-c2csc3ncnc(N4CCN(CCO)CC4)c23)cc1	i	i	i	i	i
O=C1N/C(=N/O)S/C1=C/c1cccnc1	i	i	i	i	i
c1ccc(Cc2ccc(OCCCNC3CCCC3)cc2)cc1	-12*	i	i	i	i
COc1ccc(S(=O)(=O)N2CCOCC2)cc1NC(=O)CSc1n[nH]c(C(C)C)n1	i	i	i	i	i
Clc1ccc(CSc2cc3c(nn2)-c2ccccc2CC3)cc1Cl	-8.1*	i	i	i	i
COc1ccc(N(CC(=O)NCc2ccccc2OC)S(=O)(=O)c2c(C)nn(C)c2C)cc1	i	i	i	i	-6.3*
NC(=O)C1CCN(c2ncnc3c(-c4ccccc4)nsc23)CC1	i	i	i	i	i
COc1ccc(C(=O)COC(=O)c2cnc(C)cn2)c(OC)c1	i	i	i	i	i
Cc1ccc(S(=O)(=O)Nc2cc(-c3ccccc3)nn2C)cc1Cl	i	i	i	i	i
CCc1ccc(-c2nc(CSCC(=O)N3CCN(c4ccccn4)CC3)c(C)o2)cc1	i	i	i	i	-7.1*
CCOc1ccc(NC(=O)CNC(=O)c2cn(-c3ccccc3OC)c(=O)c3ccccc23)cc1	i	i	i	i	i
CN(C)c1nccc(N(Cc2ccccc2)Cc2ccccc2)c1C#N	-7*	i	i	i	i
CCOC(=O)CN1C(=O)C2Cc3ccccc3CN2C1=S (stereo not drawn)	i	i	i	i	i
COc1ccc(-n2nc(C(=O)N3CCCCC3)c(C)c(C#N)c2=O)cc1	i	i	i	i	-5.8*
SMILES	RGS4 act	MrgX1 PAM	MrgX1 ag	RGS4 block	MrgX1 antagonist
CCN1C(=O)[C@H]2[C@@H](c3ccc(-c4ccc(OC)cc4)c(OC)c3)N3CCCC[C@@]3(C(=O)OC)[C@H]2C1=O	i	i	i	i	i
CCn1c(O)c(/C=N/N=C/c2ccccc2)c2ccc(C3=NNC(=O)CC3)cc21	i	i	i	i	-4.8*
Nc1nc2ccccc2n1C(=O)c1cccs1	i	i	i	i	i
CN(Cc1ccccc1)CC1CCCN(CCc2ccccc2F)C1 (stereo not drawn)	i	i	i	i	i
COc1ccc(OC)c2sc(N(CCCN(C)C)C(=O)c3ccc(S(=O)(=O)N4CCc5ccccc5C4)cc3)nc12	-10*	i	i	i	-6.1*
COc1ccccc1NC(=O)Nn1cnnc1	i	i	i	i	i
